High-throughput results: PubChem, The Scripps Research Institute Molecular Screening Center
Most compounds without a hit are left out; they make up all but 3.9% or so of the library.
SF1 activator – activates the human nuclear receptor SF-1; Q13285; CHO-K1 Gal4-SF-1 LBD luciferase reporter; % increase over DMSO SF-1-specific signal; activation, % at 10 µM; actives 1.9% (n = 65,000);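 active = activation above the mean activation of all tested compounds plus 3 SD, cut at about 50% in these data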
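Material: CHO-K1 cells with Gal4–hSF-1 LBD chimera plus Gal4-driven luciferase / Input: 4,000 CHO-K1 cells per well / Incubation: compound exposure 20 h at 37 °C / Signal: luminescence read 15 min after SteadyLite luciferase reagent, after room-temperature equilibration / Read-out: percent activation versus DMSO / Benchmarks: DMSO negative control and −SF1 background wells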
HEK293 NFkB inh – inhibitors of the PMA/ionomycin-induced NF-kB reporter in HEK293 cells; HEK-293 NF-kB luciferase reporter, luminescence; inhibition, % at 3 µM; actives 0.21% (n = 62,000); AID 465;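 active = inhibition above the mean of all tested compounds plus 3 SD, cut at about 40% in these data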
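Material: HEK-293 cells with stable firefly luciferase reporter driven by four HIV NF-kB elements / Also added: PMA plus ionomycin mix as NF-kB-activating stimulus / Compound dosing: 3 µM once, 0.30% DMSO / Times: 1 h pretreatment, 16 h stimulation, 37 °C / Signal: luminescence / Evaluation: per-plate % inhibition versus controls / Benchmarks: DMSO and 10 µM reference inhibitor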
RORA act – RORA (human) activation. actives 1.5% (n = 65,000). CHO-K1 Gal4-RORA LBD luciferase reporter, luminescence; percent increase over mock-subtracted basal signal. activation, % at 10 µM;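 active = activation above the mean of all tested compounds plus 3 SD, cut at about 49% in these data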
Target sequence (P35398 whole entry, looked up, the tested form may be a part): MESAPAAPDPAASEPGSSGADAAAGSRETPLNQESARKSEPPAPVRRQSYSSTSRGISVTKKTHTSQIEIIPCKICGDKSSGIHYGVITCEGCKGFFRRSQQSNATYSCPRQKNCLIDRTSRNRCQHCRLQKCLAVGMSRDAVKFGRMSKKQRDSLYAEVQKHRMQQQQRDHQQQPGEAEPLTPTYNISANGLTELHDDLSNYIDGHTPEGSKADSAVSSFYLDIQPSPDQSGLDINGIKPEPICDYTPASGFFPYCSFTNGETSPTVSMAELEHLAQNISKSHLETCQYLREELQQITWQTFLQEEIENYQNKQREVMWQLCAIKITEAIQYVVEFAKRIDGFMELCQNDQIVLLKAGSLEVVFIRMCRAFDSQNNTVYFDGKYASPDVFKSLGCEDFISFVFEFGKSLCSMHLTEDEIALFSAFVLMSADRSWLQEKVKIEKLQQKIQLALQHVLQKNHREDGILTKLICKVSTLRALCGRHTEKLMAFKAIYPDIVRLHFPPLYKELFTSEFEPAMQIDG
Jurkat viability – cytotoxic compounds reducing Jurkat cell viability; actives 1.2% (n = 56,000); inhibition, % at 4 µM; Jurkat E6.1 viability, ATP luminescence, 48 h;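 active = inhibition above the mean inhibition of all tested compounds plus 3 SD, cut at about 28% in these data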
Each line names hits and unclear results; the compound was inactive in the other large screens.

O=C(O)c1cc2c(s1)-c1ccccc1OC2	none (no result: Jurkat viability)
COc1ccccc1N=c1oc2cc(O)ccc2cc1C(=O)NCC1CCCO1 (stereo unspecified)	none
CCOc1ccccc1NC(=O)NC1CC2CCCC(C1)N2Cc1nnnn1CCc1ccccc1 (stereo unspecified)	none
O=C(NCc1cccs1)c1ccc(N2CCCCC2)nc1	none (no result: Jurkat viability)
CCOC(=O)c1sc(NC(=O)c2ccc(Cl)s2)cc1C	SF1 activator 54, RORA act 78
Cc1ccc(OCCN2CCN(C(=O)CCC(=O)Nc3nnc(C(C)C)s3)CC2)cc1	Jurkat viability 55
Cc1ccc2[nH]c(C)c(CN(C)C3CCN(C)CC3)c(=O)c2c1	none
O=C(CCC(=O)c1ccc[nH]1)c1ccc(Cl)cc1	SF1 activator 52
COc1ccc(C2C3=C(Nc4ncnn42)c2ccccc2CCC3)cc1 (stereo unspecified)	none (no result: Jurkat viability)
CCOc1ccc(-c2cc(CCCC(=O)Nc3cc(OC)ccc3OC)no2)cc1	none (no result: Jurkat viability)
CCOc1nc(-c2ccccc2)ccc1-c1noc(COC)n1	none (no result: Jurkat viability)
CCOc1ccc(C2=Nn3c(nnc3-c3ccc(OC)cc3)SC2)cc1	Jurkat viability 61.8
O=C(Nc1ccccc1F)N(CCCN1CCOCC1)Cc1cc2cc3c(cc2[nH]c1=O)OCCO3	none
Cn1c(=O)[nH]c(=O)c2c1nc(CN1CCN(c3cccc(Cl)c3)CC1)n2CCCc1ccccc1	none
CCC(=O)Nc1cc(NC(=O)CSc2ncc(-c3ccc(F)cc3)n2Cc2ccco2)ccc1C	SF1 activator 69, RORA act 55
O=C(Nc1nnc(C2CC2)o1)c1ccc(S(=O)(=O)N2CCCc3ccccc32)cc1	Jurkat viability 101.6
O=C(COc1cc(Cl)ccc1Cl)Nc1nnc(CC(=O)N2CCOCC2)s1	none
Cc1cc(C(=O)Nc2sc3c(c2C#N)CCC(C(C)(C)C)C3)no1 (stereo unspecified)	SF1 activator 58
CCN(CC)c1ccc(NC(=O)c2ccc(Br)o2)cc1	RORA act 102
COc1ccccc1Oc1coc2cc(O)ccc2c1=O	none
COc1ccc(-c2ccc(-c3nnn(CC(C)=O)n3)cc2)cc1	SF1 activator 90
CC(NC(=O)CC1Nc2ccccc2NC1=O)c1ccccc1 (stereo unspecified)	none
CCC1CCCCN1C(=O)CSc1nnc(-c2ccco2)o1 (stereo unspecified)	SF1 activator 52.3, RORA act 48.8
Cc1nn(-c2ccccc2)c(C)c1C(=O)OCC(=O)Nc1ccc2c(c1)OCO2	none (no result: Jurkat viability)
Cc1ccc(C(=O)CSc2nnc(-c3cccs3)n2C)o1	none
Cn1c(=O)n(C)c2cc(NS(=O)(=O)c3ccc4c(c3)CCCC4)ccc21	Jurkat viability 39
COc1ccc(-c2nc(C#N)c(NCc3ccc(C)cc3)o2)cc1OC	none
Cc1cc(NC(=O)COC(=O)c2ccc(S(=O)(=O)N3CCCc4ccccc43)cc2)no1	Jurkat viability 64.5
COc1cc(C2C3=C(Nc4ncnn42)c2ccccc2CC3)cc(OC)c1OC (stereo unspecified)	Jurkat viability 98
COc1ccc2nc(SCC(=O)N3CCNC3=O)[nH]c2c1	SF1 activator 65
CCOC(=O)CNC(=O)c1ccc2c(c1)OCCO2	SF1 activator 53
CCOc1ccc2cc(C#N)c(SCC(=O)N3CCOCC3)nc2c1	RORA act 56
COc1ccc(N2CCN(C(=O)c3ccc4nc(N5CCCCC5)sc4c3)CC2)cc1	RORA act 68
C=CCSc1nc(N)c(C(=O)Nc2ccccc2C)cc1C(N)=O	none
Cc1ccc(S(=O)(=O)Nc2nc3ccc(S(=O)(=O)N4CCCC4)cc3s2)cc1	none
CN1C=CC(=C2C(=O)c3ccccc3C2=O)C=C1	RORA act 52
CCCC1=C(C(=O)OCC)C(c2ccc(NC(C)=O)cc2)NC(=O)N1 (stereo unspecified)	none
CCCCOC(=O)Cn1c(=O)c2c(nc(Br)n2Cc2ccccc2)n(C)c1=O	none
CCc1ccc(CCC(=O)Nc2sc3c(c2C#N)CCCC3)o1	Jurkat viability 89
Cc1cccc(-n2ncc3c(N(CCO)CCO)ncnc32)c1	RORA act 68
CC(=O)c1cccc(S(=O)(=O)N(CCCO)Cc2cc3ccc(C)cc3[nH]c2=O)c1	none
CCOC(=O)N1CCN(S(=O)(=O)c2ccc(C(=O)Nc3sc4c(c3C#N)CCC4)cc2)CC1	SF1 activator 74
Cn1c(=O)c2cc(S(=O)(=O)Nc3ccc4c(c3)OCO4)ccc2n(C)c1=O	none
N#Cc1c(NC(=O)CN2CCCCC2)sc2c1CCC2	none
CCOC(=O)c1oc2ccc(S(=O)(=O)Nc3ccc4c(c3)n(C)c(=O)n4C)cc2c1C	Jurkat viability 44
COc1cc(C2c3c(oc4ccccc4c3=O)C(=O)N2Cc2ccncc2)ccc1O (stereo unspecified)	none
CN1CCc2c(sc3c2C(=O)NC(c2ccco2)N3)C1 (stereo unspecified)	none
CC1CCN(c2ccc(C(=O)NCCc3ccccc3)cn2)CC1	RORA act 60.2
CC1=CC(=C2C(=O)c3ccccc3C2=O)C=C(C)N1Cc1ccco1	none
COc1ccc(-c2nnc3ccc(SCC(=O)N4CCN(c5ccccc5)CC4)nn23)cc1OC	none
CC1CCCN(c2nc3ccsc3c(=O)s2)C1 (stereo unspecified)	RORA act 60 (no result: Jurkat viability)
CC1=C(C(=O)NCc2ccccn2)C2(CCC(C)CC2)OC1=O (stereo unspecified)	none
Cc1noc(C)c1C(=O)OCC(=O)c1cc(C)n(Cc2ccccc2Cl)c1C	RORA act 49.3
Clc1ccc(OCc2nn3c(C4CCCCC4)nnc3s2)cc1	none
O=C(Nc1nc2ccc(Cl)cc2s1)c1ccc(Br)o1	RORA act 54
Cc1ccc(C(=O)/C=C/Nc2ccccn2)cc1	none (no result: HEK293 NFkB inh, Jurkat viability)
Cn1c(SCc2ccccc2)nnc1-c1cccs1	SF1 activator 57, RORA act 50
CCc1ccc(CCC(=O)Nc2nnc(C)s2)o1	none
O=C(NCc1cccs1)c1csc2ccccc12	none
Cc1csc(OCc2ccc(C#N)cc2)n1	none
CCn1c(C(=O)OC)cc2c1ccn2-c1ccc(F)cc1	SF1 activator 53, RORA act 60
O=c1c(-c2ccc(F)cc2)coc2c3c(ccc12)OCCO3	SF1 activator 63
N#Cc1c(NC(=O)c2ccc(Cn3cc(Br)cn3)o2)sc2c1CCCCCC2	none
CC1(C)Cc2ccccc2C2CC(O)C(=O)N21 (stereo unspecified)	none
Cn1c(SCc2ccc(F)cc2)nnc1-c1cccs1	SF1 activator 51
O=S(=O)(Nc1ncnc2c1oc1ccccc12)c1ccc(Cl)s1	none
COc1cccc(/C=C/c2ccncc2)c1OC	none
CCOC(=O)c1sc(NC(=O)C2CC2)cc1C	none
O=c1c(-c2ccc(Br)cc2)coc2c(CN3CCOCC3)c(O)ccc12	none
CCOC(=O)c1sc2nc(C)cc(C)c2c1NC(=O)c1ccco1	none
CN1/C(=C/C(=O)c2nc(S(C)(=O)=O)ncc2Cl)C(C)(C)c2ccccc21	Jurkat viability 102
CC1(C)Cc2c(sc(NC(=O)c3ccc(Br)o3)c2C#N)CO1	SF1 activator 62 (no result: HEK293 NFkB inh, Jurkat viability)
CC1CCCN(c2ccc(C(=O)NCc3cccs3)cn2)C1 (stereo unspecified)	SF1 activator 70.2, RORA act 56.3
